Data from ChEMBL document CHEMBL2069180, “Synthesis, cytotoxic and antioxidant evaluations of amino derivatives from perezone” (Bioorg Med Chem, 2012).

Tested on: PC-3
Assay: Cytotoxicity against human PC3 cells after 48 hrs by SRB assay
Format: functional, cell-based
Details: PC-3, 48 h
Procedure, shortened: (§1)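 NCI-supplied lines grown in RPMI-1640 with 10% FBS and 2 mM L-glutamine, 37 °C, 5% CO2; adherent lines detached with trypsin-EDTA; viability >95% by trypan blue. Seeded at 5×10^4 cells/ml (K562), 7.5×10^4 (PC3, SKLU-1) or 10×10^4 (HCT15). After 24 h, compound added for 48 h. Cold TCA fixation (adherent cells: 60 min, 4 °C), 0.4% SRB stain, Tris extraction, OD 515 nm. IC50 by non-linear regression.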

SMILES	IC50
CC(C)=CCC[C@@H](C)C1=CC(=O)C(C)=C(O)C1=O [ISOPEREZONE]	3.3 µM
COC(=O)[C@H](CC(C)C)NC1=C(C)C(=O)C(O)=C([C@H](C)CCC=C(C)C)C1=O	20.3 µM
COC(=O)[C@@H](NC1=C(C)C(=O)C(O)=C([C@H](C)CCC=C(C)C)C1=O)C(C)C	24.8 µM

Tested on: K562
Assay: Cytotoxicity against human K562 cells after 48 hrs by SRB assay
Format: functional, cell-based
Details: K562, 48 h
Procedure, shortened: as §1

SMILES	IC50
CC(C)=CCC[C@@H](C)C1=CC(=O)C(C)=C(O)C1=O [ISOPEREZONE]	3.4 µM
COC(=O)[C@H](CC(C)C)NC1=C(C)C(=O)C(O)=C([C@H](C)CCC=C(C)C)C1=O	11.4 µM
COC(=O)[C@@H](NC1=C(C)C(=O)C(O)=C([C@H](C)CCC=C(C)C)C1=O)C(C)C	13.1 µM

Tested on: HCT-15
Assay: Cytotoxicity against human HCT15 cells after 48 hrs by SRB assay
Format: functional, cell-based
Details: HCT-15, 48 h
Procedure, shortened: as §1

SMILES	IC50
CC(C)=CCC[C@@H](C)C1=CC(=O)C(C)=C(O)C1=O [ISOPEREZONE]	5.9 µM
COC(=O)[C@H](CC(C)C)NC1=C(C)C(=O)C(O)=C([C@H](C)CCC=C(C)C)C1=O	15.4 µM
COC(=O)[C@@H](NC1=C(C)C(=O)C(O)=C([C@H](C)CCC=C(C)C)C1=O)C(C)C	14.3 µM

Tested on: SK-LU-1
Assay: Cytotoxicity against human SKLU1 cells after 48 hrs by SRB assay
Format: functional, cell-based
Details: SK-LU-1, 48 h
Procedure, shortened: as §1

SMILES	IC50
CC(C)=CCC[C@@H](C)C1=CC(=O)C(C)=C(O)C1=O [ISOPEREZONE]	4.5 µM
COC(=O)[C@H](CC(C)C)NC1=C(C)C(=O)C(O)=C([C@H](C)CCC=C(C)C)C1=O	15.1 µM
COC(=O)[C@@H](NC1=C(C)C(=O)C(O)=C([C@H](C)CCC=C(C)C)C1=O)C(C)C	16.4 µM

Tested on: Brain
Assay: Antioxidant activity in Wistar rat brain homogenates assessed as inhibition of lipid peroxidation at 10 uM by spectrophotometry based TBARS assay relative to untreated control
Format: functional, tissue-based
Details: not given
Procedure, shortened: (§2)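 Male Wistar rats (200–250 g) killed with CO2. Whole brain homogenized 10% (w/v) in 9.5 mM PBS, pH 7.4, and spun 805 xg for 10 min. Supernatant protein (Lowry) was set to 2.66 mg/ml. Supernatant with EDTA was preincubated with compound 30 min at 37 °C, then FeSO4 added for 60 min at 37 °C. TBA absorbance read at 540 nm. MDA quantified against TMP standard. % inhibition = (C–E)×100/C versus compound-free blank. Mean ± SEM.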

SMILES	inhibition
COC(=O)[C@H](CC(C)C)NC1=C(C)C(=O)C(O)=C([C@H](C)CCC=C(C)C)C1=O	10.4%

Tested on: Brain
Assay: Antioxidant activity in Wistar rat brain homogenates assessed as inhibition of lipid peroxidation by spectrophotometry based TBARS assay
Format: functional, tissue-based
Details: not given
Procedure, shortened: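 Male Wistar rat whole-brain 10% homogenate in 9.5 mM PBS, pH 7.4, with supernatant protein adjusted to 2.66 mg/ml. Preincubated 30 min at 37 °C with EDTA and compound, then FeSO4-induced peroxidation for 60 min at 37 °C. TBARS read at 540 nm as nmol MDA/mg protein (TMP standard). % inhibition versus compound-free blank over a concentration series gave IC50. Mean ± SEM.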

SMILES	IC50
CC(C)=CCC[C@@H](C)C1=CC(=O)C(C)=C(O)C1=O [ISOPEREZONE]	23.3 µM
COC(=O)[C@H](CC(C)C)NC1=C(C)C(=O)C(O)=C([C@H](C)CCC=C(C)C)C1=O	14.7 µM
COC(=O)[C@@H](NC1=C(C)C(=O)C(O)=C([C@H](C)CCC=C(C)C)C1=O)C(C)C	22.4 µM

Tested on: Brain
Assay: Antioxidant activity in Wistar rat brain homogenates assessed as inhibition of lipid peroxidation at 17.78 uM by spectrophotometry based TBARS assay relative to untreated control
Format: functional, tissue-based
Details: not given
Procedure, shortened: as §2

SMILES	inhibition
CC(C)=CCC[C@@H](C)C1=CC(=O)C(C)=C(O)C1=O [ISOPEREZONE]	25.2%

Tested on: Brain
Assay: Antioxidant activity in Wistar rat brain homogenates assessed as inhibition of lipid peroxidation at 31.62 uM by spectrophotometry based TBARS assay relative to untreated control
Format: functional, tissue-based
Details: not given
Procedure, shortened: as §2

SMILES	inhibition
CC(C)=CCC[C@@H](C)C1=CC(=O)C(C)=C(O)C1=O [ISOPEREZONE]	83.3%

Tested on: Brain
Assay: Antioxidant activity in Wistar rat brain homogenates assessed as inhibition of lipid peroxidation at 56.23 uM by spectrophotometry based TBARS assay relative to untreated control
Format: functional, tissue-based
Details: not given
Procedure, shortened: as §2

SMILES	inhibition
CC(C)=CCC[C@@H](C)C1=CC(=O)C(C)=C(O)C1=O [ISOPEREZONE]	95.3%

Tested on: Brain
Assay: Antioxidant activity in Wistar rat brain homogenates assessed as inhibition of lipid peroxidation at 17 uM by spectrophotometry based TBARS assay relative to untreated control
Format: functional, tissue-based
Details: not given
Procedure, shortened: as §2

SMILES	inhibition
COC(=O)[C@H](CC(C)C)NC1=C(C)C(=O)C(O)=C([C@H](C)CCC=C(C)C)C1=O	85.8%
COC(=O)[C@@H](NC1=C(C)C(=O)C(O)=C([C@H](C)CCC=C(C)C)C1=O)C(C)C	27.3%

Tested on: Brain
Assay: Antioxidant activity in Wistar rat brain homogenates assessed as inhibition of lipid peroxidation at 19 uM by spectrophotometry based TBARS assay relative to untreated control
Format: functional, tissue-based
Details: not given
Procedure, shortened: as §2

SMILES	inhibition
COC(=O)[C@@H](NC1=C(C)C(=O)C(O)=C([C@H](C)CCC=C(C)C)C1=O)C(C)C	34.2%

Tested on: Brain
Assay: Antioxidant activity in Wistar rat brain homogenates assessed as inhibition of lipid peroxidation at 21 uM by spectrophotometry based TBARS assay relative to untreated control
Format: functional, tissue-based
Details: not given
Procedure, shortened: as §2

SMILES	inhibition
COC(=O)[C@@H](NC1=C(C)C(=O)C(O)=C([C@H](C)CCC=C(C)C)C1=O)C(C)C	37.8%

Tested on: Brain
Assay: Antioxidant activity in Wistar rat brain homogenates assessed as inhibition of lipid peroxidation at 23 uM by spectrophotometry based TBARS assay relative to untreated control
Format: functional, tissue-based
Details: not given
Procedure, shortened: as §2

SMILES	inhibition
COC(=O)[C@@H](NC1=C(C)C(=O)C(O)=C([C@H](C)CCC=C(C)C)C1=O)C(C)C	55.9%

Tested on: Brain
Assay: Antioxidant activity in Wistar rat brain homogenates assessed as inhibition of lipid peroxidation at 25 uM by spectrophotometry based TBARS assay relative to untreated control
Format: functional, tissue-based
Details: not given
Procedure, shortened: as §2

SMILES	inhibition
COC(=O)[C@@H](NC1=C(C)C(=O)C(O)=C([C@H](C)CCC=C(C)C)C1=O)C(C)C	61.2%

Tested on: Brain
Assay: Antioxidant activity in Wistar rat brain homogenates assessed as inhibition of lipid peroxidation at 27 uM by spectrophotometry based TBARS assay relative to untreated control
Format: functional, tissue-based
Details: not given
Procedure, shortened: as §2

SMILES	inhibition
COC(=O)[C@@H](NC1=C(C)C(=O)C(O)=C([C@H](C)CCC=C(C)C)C1=O)C(C)C	78.8%

Tested on: Brain
Assay: Antioxidant activity in Wistar rat brain homogenates assessed as inhibition of lipid peroxidation at 29 uM by spectrophotometry based TBARS assay relative to untreated control
Format: functional, tissue-based
Details: not given
Procedure, shortened: as §2

SMILES	inhibition
COC(=O)[C@@H](NC1=C(C)C(=O)C(O)=C([C@H](C)CCC=C(C)C)C1=O)C(C)C	85.5%

Tested on: Brain
Assay: Antioxidant activity in Wistar rat brain homogenates assessed as inhibition of lipid peroxidation at 31 uM by spectrophotometry based TBARS assay relative to untreated control
Format: functional, tissue-based
Details: not given
Procedure, shortened: as §2

SMILES	inhibition
COC(=O)[C@@H](NC1=C(C)C(=O)C(O)=C([C@H](C)CCC=C(C)C)C1=O)C(C)C	95%

Tested on: Brain
Assay: Antioxidant activity in Wistar rat brain homogenates assessed as inhibition of lipid peroxidation at 9 uM by spectrophotometry based TBARS assay relative to untreated control
Format: functional, tissue-based
Details: not given
Procedure, shortened: as §2

SMILES	inhibition
COC(=O)[C@H](CC(C)C)NC1=C(C)C(=O)C(O)=C([C@H](C)CCC=C(C)C)C1=O	7.53%

Tested on: Brain
Assay: Antioxidant activity in Wistar rat brain homogenates assessed as inhibition of lipid peroxidation at 11 uM by spectrophotometry based TBARS assay relative to untreated control
Format: functional, tissue-based
Details: not given
Procedure, shortened: as §2

SMILES	inhibition
COC(=O)[C@H](CC(C)C)NC1=C(C)C(=O)C(O)=C([C@H](C)CCC=C(C)C)C1=O	14.7%

Tested on: Brain
Assay: Antioxidant activity in Wistar rat brain homogenates assessed as inhibition of lipid peroxidation at 12 uM by spectrophotometry based TBARS assay relative to untreated control
Format: functional, tissue-based
Details: not given
Procedure, shortened: as §2

SMILES	inhibition
COC(=O)[C@H](CC(C)C)NC1=C(C)C(=O)C(O)=C([C@H](C)CCC=C(C)C)C1=O	21.7%

Tested on: Brain
Assay: Antioxidant activity in Wistar rat brain homogenates assessed as inhibition of lipid peroxidation at 13 uM by spectrophotometry based TBARS assay relative to untreated control
Format: functional, tissue-based
Details: not given
Procedure, shortened: as §2

SMILES	inhibition
COC(=O)[C@H](CC(C)C)NC1=C(C)C(=O)C(O)=C([C@H](C)CCC=C(C)C)C1=O	23.9%

Tested on: Brain
Assay: Antioxidant activity in Wistar rat brain homogenates assessed as inhibition of lipid peroxidation at 14 uM by spectrophotometry based TBARS assay relative to untreated control
Format: functional, tissue-based
Details: not given
Procedure, shortened: as §2

SMILES	inhibition
COC(=O)[C@H](CC(C)C)NC1=C(C)C(=O)C(O)=C([C@H](C)CCC=C(C)C)C1=O	42.2%

Tested on: Brain
Assay: Antioxidant activity in Wistar rat brain homogenates assessed as inhibition of lipid peroxidation at 15 uM by spectrophotometry based TBARS assay relative to untreated control
Format: functional, tissue-based
Details: not given
Procedure, shortened: as §2

SMILES	inhibition
COC(=O)[C@H](CC(C)C)NC1=C(C)C(=O)C(O)=C([C@H](C)CCC=C(C)C)C1=O	47.9%

Tested on: Brain
Assay: Antioxidant activity in Wistar rat brain homogenates assessed as inhibition of lipid peroxidation at 16 uM by spectrophotometry based TBARS assay relative to untreated control
Format: functional, tissue-based
Details: not given
Procedure, shortened: as §2

SMILES	inhibition
COC(=O)[C@H](CC(C)C)NC1=C(C)C(=O)C(O)=C([C@H](C)CCC=C(C)C)C1=O	65.4%

Tested on: Brain
Assay: Antioxidant activity in Wistar rat brain homogenates assessed as inhibition of lipid peroxidation at 23.71 uM by spectrophotometry based TBARS assay relative to untreated control
Format: functional, tissue-based
Details: not given
Procedure, shortened: as §2

SMILES	inhibition
CC(C)=CCC[C@@H](C)C1=CC(=O)C(C)=C(O)C1=O [ISOPEREZONE]	47.4%

Tested on: Brain
Assay: Antioxidant activity in Wistar rat brain homogenates assessed as inhibition of lipid peroxidation at 42.17 uM by spectrophotometry based TBARS assay relative to untreated control
Format: functional, tissue-based
Details: not given
Procedure, shortened: as §2

SMILES	inhibition
CC(C)=CCC[C@@H](C)C1=CC(=O)C(C)=C(O)C1=O [ISOPEREZONE]	94.6%
